Test results as given in ChEMBL document CHEMBL3632558, “Synthesis, antimycobacterial and antibacterial activity of l-[(1R,2S)-2-fluorocyclopropyl]naphthyridone derivatives containing an oxime-functionalized pyrrolidine moiety” (2015).
In brackets after ≈: the same amount, converted by molar mass.

How the values were obtained:
Assay type in all cases: functional
Enterococcus faecalis [1] = test: Antibacterial activity against Enterococcus faecalis 14-2 after 18 to 24 hrs
How it was run: (§1)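 MIC by standard NCCLS reference procedure (M100-S11); lowest concentration of compound inhibiting visible bacterial growth after incubation at 35 °C for 18–24 h, read as complete inhibition of growth. Ciprofloxacin, levofloxacin and moxifloxacin run alongside as reference agents.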

Enterococcus faecium [2] = test: Antibacterial activity against Enterococcus faecium 14-1 after 18 to 24 hrs; how it was run: as §1
Enterococcus faecium [3] = test: Antibacterial activity against Enterococcus faecium 14-2 after 18 to 24 hrs; how it was run: as §1
Enterococcus faecium [4] = test: Antibacterial activity against Enterococcus faecium 14-5 after 18 to 24 hrs; how it was run: as §1
Enterococcus faecium [5] = test: Antibacterial activity against Enterococcus faecium 14-6 after 18 to 24 hrs; how it was run: as §1
[6] = system: Mycobacterium tuberculosis; test: Antimycobacterial activity against Mycobacterium tuberculosis H37Rv ATCC 27294 by alamar blue assay
How it was run: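 Microplate Alamar Blue Assay; MIC is the lowest concentration giving ≥90% reduction in fluorescence relative to the mean of replicate bacterium-only controls. MDR strain 6133 is resistant to isoniazid and rifampicin.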

Escherichia coli [7] = test: Antibacterial activity against Escherichia coli ATCC 25922 after 18 to 24 hrs; how it was run: as §1
Escherichia coli [8] = test: Antibacterial activity against ESBL-positive Escherichia coli 14-1 after 18 to 24 hrs; how it was run: as §1
Escherichia coli [9] = test: Antibacterial activity against ESBL-positive Escherichia coli 14-2 after 18 to 24 hrs; how it was run: as §1
Escherichia coli [10] = test: Antibacterial activity against Escherichia coli 14-1 after 18 to 24 hrs; how it was run: as §1
Escherichia coli [11] = test: Antibacterial activity against Escherichia coli 14-2 after 18 to 24 hrs; how it was run: as §1
Klebsiella pneumoniae [12] = test: Antibacterial activity against ESBL-positive Klebsiella pneumoniae 14-17 after 18 to 24 hrs; how it was run: as §1
Klebsiella pneumoniae [13] = test: Antibacterial activity against ESBL-positive Klebsiella pneumoniae 14-18 after 18 to 24 hrs; how it was run: as §1
Klebsiella pneumoniae [14] = test: Antibacterial activity against ESBL-positive Klebsiella pneumoniae 14-19 after 18 to 24 hrs; how it was run: as §1
Klebsiella pneumoniae [15] = test: Antibacterial activity against Klebsiella pneumoniae 14-1 after 18 to 24 hrs; how it was run: as §1
Klebsiella pneumoniae [16] = test: Antibacterial activity against Klebsiella pneumoniae 14-2 after 18 to 24 hrs; how it was run: as §1
Klebsiella pneumoniae [17] = test: Antibacterial activity against Klebsiella pneumoniae 14-3 after 18 to 24 hrs; how it was run: as §1
Klebsiella pneumoniae [18] = test: Antibacterial activity against Klebsiella pneumoniae 14-4 after 18 to 24 hrs; how it was run: as §1
Pseudomonas aeruginosa [19] = test: Antibacterial activity against Pseudomonas aeruginosa ATCC 27853 after 18 to 24 hrs; how it was run: as §1
Pseudomonas aeruginosa [20] = test: Antibacterial activity against Pseudomonas aeruginosa 14-9 after 18 to 24 hrs; how it was run: as §1
Pseudomonas aeruginosa [21] = test: Antibacterial activity against Pseudomonas aeruginosa 14-14 after 18 to 24 hrs; how it was run: as §1
Pseudomonas aeruginosa [22] = test: Antibacterial activity against Pseudomonas aeruginosa 14-15 after 18 to 24 hrs; how it was run: as §1
Pseudomonas aeruginosa [23] = test: Antibacterial activity against Pseudomonas aeruginosa 14-16 after 18 to 24 hrs; how it was run: as §1
Pseudomonas aeruginosa [24] = test: Antibacterial activity against Pseudomonas aeruginosa 14-19 after 18 to 24 hrs; how it was run: as §1
Staphylococcus aureus [25] = test: Antibacterial activity against Staphylococcus aureus CMCC 26003 after 18 to 24 hrs; how it was run: as §1
Staphylococcus aureus [26] = test: Antibacterial activity against methicillin-sensitive Staphylococcus aureus 14-1 after 18 to 24 hrs; how it was run: as §1
Staphylococcus aureus [27] = test: Antibacterial activity against methicillin-sensitive Staphylococcus aureus 14-2 after 18 to 24 hrs; how it was run: as §1
Staphylococcus aureus [28] = test: Antibacterial activity against methicillin-sensitive Staphylococcus aureus 14-3 after 18 to 24 hrs; how it was run: as §1
Staphylococcus aureus [29] = test: Antibacterial activity against methicillin-sensitive Staphylococcus aureus 14-4 after 18 to 24 hrs; how it was run: as §1
Staphylococcus aureus [30] = test: Antibacterial activity against methicillin-resistant Staphylococcus aureus 14-4 after 18 to 24 hrs
Staphylococcus aureus [31] = test: Antibacterial activity against methicillin-resistant Staphylococcus aureus 14-5 after 18 to 24 hrs
[32] = system: Staphylococcus epidermidis; test: Antibacterial activity against methicillin-sensitive Staphylococcus epidermidis 14-2 after 18 to 24 hrs; how it was run: as §1
[33] = system: Staphylococcus epidermidis; test: Antibacterial activity against methicillin-resistant Staphylococcus epidermidis 14-21 after 18 to 24 hrs
[34] = system: Staphylococcus epidermidis; test: Antibacterial activity against methicillin-resistant Staphylococcus epidermidis 14-22 after 18 to 24 hrs
[35] = system: Staphylococcus epidermidis; test: Antibacterial activity against methicillin-resistant Staphylococcus epidermidis 14-37 after 18 to 24 hrs
[36] = system: Staphylococcus epidermidis; test: Antibacterial activity against methicillin-resistant Staphylococcus epidermidis 14-39 after 18 to 24 hrs
Streptococcus pneumoniae = test: Antibacterial activity against Streptococcus pneumoniae ATCC 19615 after 18 to 24 hrs; how it was run: as §1
Enterococcus faecalis [37] = test: Antibacterial activity against Enterococcus faecalis 14-1 after 18 to 24 hrs; how it was run: as §1

SMILES | MIC (Enterococcus faecalis [1]) [µg/mL] | MIC (Enterococcus faecium [2]) [µg/mL] | MIC (Enterococcus faecium [3]) [µg/mL] | MIC (Enterococcus faecium [4]) [µg/mL] | MIC (Enterococcus faecium [5]) [µg/mL] | MIC90 [6] [µg/mL] | MIC (Escherichia coli [7]) [µg/mL] | MIC (Escherichia coli [8]) [µg/mL] | MIC (Escherichia coli [9]) [µg/mL] | MIC (Escherichia coli [10]) [µg/mL] | MIC (Escherichia coli [11]) [µg/mL] | MIC (Klebsiella pneumoniae [12]) [µg/mL] | MIC (Klebsiella pneumoniae [13]) [µg/mL] | MIC (Klebsiella pneumoniae [14]) [µg/mL] | MIC (Klebsiella pneumoniae [15]) [µg/mL] | MIC (Klebsiella pneumoniae [16]) [µg/mL] | MIC (Klebsiella pneumoniae [17]) [µg/mL] | MIC (Klebsiella pneumoniae [18]) [µg/mL] | MIC (Pseudomonas aeruginosa [19]) [µg/mL] | MIC (Pseudomonas aeruginosa [20]) [µg/mL] | other results
COc1cc(CO/N=C2\CN(c3nc4c(cc3F)c(=O)c(C(=O)O)cn4[C@@H]3C[C@@H]3F)CC2CN)cc(OC)c1 (stereo partly specified) | 1 (≈ 1.84 µM) | 2 (≈ 3.68 µM) | 4 (≈ 7.36 µM) | 8 (≈ 14.7 µM) | 16 (≈ 29.4 µM) | 0.375 (≈ 0.69 µM) | 2 (≈ 3.68 µM) | 4 (≈ 7.36 µM) | > 128 | > 128 | > 128 | 16 (≈ 29.4 µM) | 16 (≈ 29.4 µM) | 128 (≈ 235 µM) | 128 (≈ 235 µM) | > 128 | 64 (≈ 118 µM) | > 128 | 8 (≈ 14.7 µM) | 32 (≈ 58.9 µM) | MIC (Pseudomonas aeruginosa [21]): 32 µg/mL (≈ 58.9 µM); MIC (Pseudomonas aeruginosa [22]): 32 µg/mL (≈ 58.9 µM); MIC (Pseudomonas aeruginosa [23]): 32 µg/mL (≈ 58.9 µM); MIC (Pseudomonas aeruginosa [24]): 16 µg/mL (≈ 29.4 µM); MIC (Staphylococcus aureus [25]): < 0.008 µg/mL; MIC (Staphylococcus aureus [26]): 4 µg/mL (≈ 7.36 µM); MIC (Staphylococcus aureus [27]): < 0.008 µg/mL; MIC (Staphylococcus aureus [28]): 0.015 µg/mL (≈ 0.0276 µM); MIC (Staphylococcus aureus [29]): 0.015 µg/mL (≈ 0.0276 µM); MIC (Staphylococcus aureus [30]): 16 µg/mL (≈ 29.4 µM); MIC (Staphylococcus aureus [31]): 8 µg/mL (≈ 14.7 µM); MIC [32]: 16 µg/mL (≈ 29.4 µM); MIC [33]: 4 µg/mL (≈ 7.36 µM); MIC [34]: 4 µg/mL (≈ 7.36 µM); MIC [35]: 16 µg/mL (≈ 29.4 µM); MIC [36]: 16 µg/mL (≈ 29.4 µM); MIC (Streptococcus pneumoniae): 0.06 µg/mL (≈ 0.11 µM); MIC (Enterococcus faecalis [37]): 16 µg/mL (≈ 29.4 µM)
CCO/N=C1\CN(c2nc3c(cc2F)c(=O)c(C(=O)O)cn3[C@@H]2C[C@@H]2F)CC1(C)N (stereo partly specified) | 2 (≈ 4.75 µM) | > 128 | > 128 | > 128 | > 128 | 0.42 (≈ 0.997 µM) | 1 (≈ 2.37 µM) | 32 (≈ 75.9 µM) | > 128 | > 128 | > 128 | 32 (≈ 75.9 µM) | 32 (≈ 75.9 µM) | 128 (≈ 304 µM) | 128 (≈ 304 µM) | > 128 | 128 (≈ 304 µM) | > 128 | 16 (≈ 38 µM) | 16 (≈ 38 µM) | MIC (Pseudomonas aeruginosa [21]): 32 µg/mL (≈ 75.9 µM); MIC (Pseudomonas aeruginosa [22]): 32 µg/mL (≈ 75.9 µM); MIC (Pseudomonas aeruginosa [23]): 32 µg/mL (≈ 75.9 µM); MIC (Pseudomonas aeruginosa [24]): 64 µg/mL (≈ 152 µM); MIC (Staphylococcus aureus [25]): 0.25 µg/mL (≈ 0.593 µM); MIC (Staphylococcus aureus [26]): 64 µg/mL (≈ 152 µM); MIC (Staphylococcus aureus [27]): 0.25 µg/mL (≈ 0.593 µM); MIC (Staphylococcus aureus [28]): 0.5 µg/mL (≈ 1.19 µM); MIC (Staphylococcus aureus [29]): 1 µg/mL (≈ 2.37 µM); MIC (Staphylococcus aureus [30]): 64 µg/mL (≈ 152 µM); MIC (Staphylococcus aureus [31]): 128 µg/mL (≈ 304 µM); MIC [32]: > 128 µg/mL; MIC [33]: 64 µg/mL (≈ 152 µM); MIC [34]: 32 µg/mL (≈ 75.9 µM); MIC [35]: 32 µg/mL (≈ 75.9 µM); MIC [36]: 128 µg/mL (≈ 304 µM); MIC (Streptococcus pneumoniae): 0.25 µg/mL (≈ 0.593 µM); MIC (Enterococcus faecalis [37]): 128 µg/mL (≈ 304 µM)
